# Assay results from publication PMC5756543 (The Journal of Nutritional Biochemistry, 2017).
# Columns and labels:
# Caco-2 cells [1] = test: FA transport and metabolism across differentiated Caco-2 monolayers; type: in vitro ADME, human; settings: for effect on transepithelial transport of FA (apical to basolateral): vs untreated (abstract, discussion); for effect on FA-sul in apical compartment / increase of FA-glu in basal compartment: n=6, P<.01
# Summary of the method: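 Caco-2 monolayers were pretreated apically with 1 mM SCFA/lactate or mix from day 7 and used at 21–23 days after 30 min HBSS (pH 7.4) equilibration at 37°C; monolayers with TEER <930 Ω cm2 were discarded. Apical 500 µM test compound was applied for 1 h. Apical and basal samples were stabilised with ascorbic acid and spiked with acetic acid (10 mM final) and DMCA internal standard (10 µM final). LC-MS/MS MRM quantified parent and conjugates. Six biological replicates in duplicate; t test.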
# Caco-2 cells [2] = test: HT transport and phase II metabolism across differentiated Caco-2 monolayers; type: in vitro ADME, human; settings: for rate of appearance of HT conjugate in apical compartment / rate of appearance of HT conjugate in basal compartment: 20 μM HT apical, HT-7-sul as HT-3′-sul equivalents; for decrease of HT-3′-glu 2 formation: acetate: in both compartments; for effect on efflux of HT-7-glu to both compartments: chronic treatment 1 mM 14 days (discussion)
# Summary of the method: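 Caco-2 monolayers on transwells were pretreated apically with 1 mM SCFA/lactate or mix from day 7 to day 21–23. Cells were equilibrated in HBSS (1.8 mM CaCl2, pH 7.4) for 30 min at 37°C, and monolayers below 930 Ω cm2 TEER were discarded. Apical 20 µM test compound was applied for 1 h. Both compartments were sampled with 100 µM ascorbic acid and analysed by LC-MS/MS MRM (daidzein internal standard, matrix-matched calibration). n=6 in duplicate; t test.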
# Caco-2 cells [3] = test: SA transport across differentiated Caco-2 monolayers; type: in vitro ADME, human; settings: for effect on SA transport / increase of SA in the basolateral compartment: 1 mM 14 days, vs untreated cells; for increase of SA in the basolateral compartment: n=6, P=.003
# Summary of the method: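 Pretreated Caco-2 transwell monolayers (1 mM apical SCFA/lactate or mix from day 7, used at 21–23 days) were equilibrated in HBSS (pH 7.4) for 30 min at 37°C; monolayers under 930 Ω cm2 TEER were excluded. Apical 1 mM MCT substrate was incubated for 30 min. Both compartments were analysed by HPLC-UV at 303 nm, with DMCA internal standard at 326 nm. Six biological replicates in duplicate; t test, P<.01.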
# MCT1 (SLC16A1) mRNA = test: MCT1 gene expression by ddPCR in Caco-2 cells; type: cell-based, human; settings: 1 mM 14 days, vs control
# Summary of the method: (§1)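 Caco-2 cells were seeded on transwells at 6×104 cm−2 and grown 21–23 days. From day 7 the apical medium was FBS-free with 1 mM Na-acetate, -propionate, -butyrate, -lactate or an equimolar mix (0.25 mM each); basal medium had 20% FBS; 0.1% DMSO served as control. RNA (1 µg) was reverse-transcribed. Duplex TaqMan ddPCR used 0.65 ng cDNA per reaction, with target FAM and TBP VIC. Copies/ng cDNA were derived by Poisson analysis. Four biological replicates from two seedings, each with three technical replicates; t test.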
# MCT4 (SLC16A3) mRNA = test: MCT4 gene expression by ddPCR in Caco-2 cells; type: cell-based, human; settings: vs control; for increase of MCT4 mRNA: 1 mM 14 days (mix 0.25 mM each), n=4
# Summary of the method: as §1
# ABCG2 mRNA = test: ABCG2 gene expression by ddPCR in Caco-2 cells; type: cell-based, human; settings: vs control; for effect on ABCG2 mRNA: 1 mM 14 days; for decrease of ABCG2 mRNA: 1 mM 14 days (mix 0.25 mM each)
# Summary of the method: as §1
# MCT1 protein = MCT1 protein abundance by ProteinSimple WES in Caco-2 cells; type: cell-based, human; settings: 1 mM 14 days, vs control
# UGT1A protein = UGT1A protein abundance by ProteinSimple WES in Caco-2 cells; type: cell-based, human; settings: 1 mM 14 days; for decrease of UGT1A protein levels: vs control; for effect on UGT1A protein: vs control (discussion)
# Caco-2 cells [4] = test: Transepithelial Electrical Resistance; type: cell-based, human; settings: 1 mM apical pretreatment 14 days, n=36; for average TEER value after pretreatment: untreated 1149±23
# Summary of the method: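 Caco-2 cells were seeded on transwells at 6×104 cm−2 and exposed apically from day 7 to 1 mM Na-acetate, -propionate, -butyrate, -lactate or mix in FBS-free medium (basal 20% FBS; 0.1% DMSO control). At 21–23 days, after HBSS washes and 30 min equilibration at 37°C, 10% CO2, TEER was measured with a voltohmmeter; t test.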
# MCT4 protein = MCT4 protein abundance by ProteinSimple WES in Caco-2 cells; type: cell-based, human; settings: 1 mM 14 days (mix 0.25 mM each), vs control
# ABCG2 protein = ABCG2 protein abundance by ProteinSimple WES in Caco-2 cells; type: cell-based, human; settings: vs control; for decrease of ABCG2 protein levels: 1 mM 14 days
# Summary of the method: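 Transwell Caco-2 monolayers received 1 mM apical SCFA/lactate or mix (0.25 mM each) from day 7 and were lysed at 21–23 days in Bicine-CHAPS with inhibitors, then BCA-quantified. For capillary WES, 1.5 mg/ml lysate was used with 95°C denaturation for 5 min. α-Tubulin loading control came from the same sample in separate capillaries. Peak areas were quantified. Mean of 3–6 biological replicates ±S.E.M.; t test.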
# [5] = 1 mM 14 days, vs untreated, n=6, P<.01
# [6] = 1 mM 14 days, vs untreated, n=6, P<.001
smiles,measurement,setting,value
"COc1cc(/C=C/C(=O)O)ccc1O [FA, ferulic acid]",FA transported to the basal compartment,"Caco-2 cells [1]; untreated cells, 500 μM FA (1 μmol) apical, 1 h",1.73 ± 0.17 nmol/min
same,"FA transported to basal compartment, share of added FA","Caco-2 cells [1]; untreated cells, after 1 h",10.4%
"COc1ccc([C@@H]2CC(=O)c3c(O)cc(O)cc3O2)cc1O [HT, hesperetin]",HT transported unchanged to the basolateral compartment,"Caco-2 cells [2]; cells not treated with SCFA, 20 μM HT (40 nmol) apical, 1 h",87 ± 26 pmol/min
same,"HT transported to basolateral compartment, share of HT added apically","Caco-2 cells [2]; cells not treated with SCFA, after 60 min incubation",13%
"COc1ccc(C2CC(=O)c3c(O)cc(O)cc3O2)cc1OS(=O)(=O)O (centres unmarked) [HT-3′-sul, hesperetin-3′-O-sulfate]",rate of appearance of HT conjugate in apical compartment,"Caco-2 cells [2]; untreated cells, 1 h",2.8 ± 0.1 pmol/min
same,rate of appearance of HT conjugate in basal compartment,"Caco-2 cells [2]; untreated cells, 1 h",2.53 ± 0.06 pmol/min
"COc1ccc([C@@H]2CC(=O)c3c(O)cc(O[C@@H]4O[C@H](C(=O)O)[C@@H](O)[C@H](O)[C@H]4O)cc3O2)cc1O [HT-7-glu, Hesperetin-7-O-glucuronide]",conjugate formed (basal + apical) as share of original HT added apically,"Caco-2 cells [2]; untreated cells, 1 h",2.4%
same,rate of appearance of HT conjugate in apical compartment,"Caco-2 cells [2]; untreated cells, 1 h",3.87 ± 0.07 pmol/min
same,rate of appearance of HT conjugate in basal compartment,"Caco-2 cells [2]; untreated cells, 1 h",12.33 ± 0.57 pmol/min
"COc1ccc([C@@H]2CC(=O)c3c(O)cc(OS(=O)(=O)O)cc3O2)cc1O [HT-7-sul, hesperetin-7-O-sulfate]",rate of appearance of HT conjugate in apical compartment,"Caco-2 cells [2]; untreated cells, 1 h",2.6 ± 0.06 pmol/min
same,rate of appearance of HT conjugate in basal compartment,"Caco-2 cells [2]; untreated cells, 1 h",1.9 ± 0.03 pmol/min
"O=C(O)c1ccccc1O [SA, salicylic acid, reference compound]","SA transported to the basolateral side, share of original amount added apically","Caco-2 cells [3]; 1 mM SA apical, within 30 min",~ 10%
"CC(=O)[O-].[Na+] [acetate, Na-acetate]",effect on HT-3′-sul efflux to the apical direction,"Caco-2 cells [2]; 1 mM 14 days, vs untreated",lower
same,decrease of HT-3′-glu 2 formation,Caco-2 cells [2]; [5],20%
same,effect on FA transport and metabolism,"Caco-2 cells [1]; 1 mM 14 days, vs untreated",no effect
same,effect on SA transport,Caco-2 cells [3],did not affect
same,increase of MCT1 mRNA,"MCT1 (SLC16A1) mRNA; n=4, P≤.02",~ 20%
same,increase of MCT4 mRNA,MCT4 (SLC16A3) mRNA,~ 20%
same,effect on ABCG2 mRNA,ABCG2 mRNA,unaffected
same,decrease of MCT1 protein,"MCT1 protein; n=3, P<.005",~ 30%
same,decrease of UGT1A protein levels,UGT1A protein,~ 25%
"CCCC(=O)O [butyrate, Na-butyrate]",average TEER value after pretreatment,Caco-2 cells [4],1066±31 Ω cm^2
same,decrease of average TEER values,Caco-2 cells [4]; vs untreated cells,7%
same,effect on HT-3′-sul efflux to the apical direction,"Caco-2 cells [2]; 1 mM 14 days, vs untreated",lower
same,increase of HT-7-glu in basal compartment,Caco-2 cells [2]; [5],23%
same,decrease of HT-3′-glu 2 formation,Caco-2 cells [2]; [5],30–40%
same,effect on efflux of HT-7-glu to both compartments,Caco-2 cells [2],increased
same,effect on transepithelial transport of FA (apical to basolateral),Caco-2 cells [1]; 1 mM 14 days,strongly enhanced
same,effect on FA-sul in apical compartment,"Caco-2 cells [1]; 1 mM 14 days, vs untreated",lower
same,increase of FA-glu in basal compartment,"Caco-2 cells [1]; 1 mM 14 days, vs untreated",~ 40%
same,increase of SA in the basolateral compartment,Caco-2 cells [3],32%
same,decrease of MCT1 mRNA,MCT1 (SLC16A1) mRNA,~ 30%
same,effect on MCT4 mRNA,MCT4 (SLC16A3) mRNA; 1 mM 14 days,not affected
same,effect on ABCG2 mRNA,ABCG2 mRNA,decreased
same,increase of MCT1 protein,"MCT1 protein; n=3, P=.01",~ 40%
same,effect on MCT4 protein levels,MCT4 protein,not affected
same,effect on ABCG2 protein levels,ABCG2 protein; 1 mM 14 days (mix 0.25 mM each),not reflected in protein changes
same,effect on UGT1A protein,UGT1A protein,did not affect
"CC(O)C(=O)[O-].[Na+] (centres unmarked) [lactate, Na-lactate]",average TEER value after pretreatment,Caco-2 cells [4],1232±25 Ω cm^2
same,increase of TEER (resistance),Caco-2 cells [4]; vs untreated cells,7%
same,decrease of all HT phase II conjugates in apical compartment,"Caco-2 cells [2]; 1 mM 14 days, vs untreated",13–40%
same,effect on HT-3′-sul efflux to the apical direction,"Caco-2 cells [2]; 1 mM 14 days, vs untreated",lower
same,effect on HT-3′-glu 1 in basolateral side,Caco-2 cells [2]; [5],substantially decreased
same,effect on HT-3′-glu 2 in basolateral side,Caco-2 cells [2]; [5],substantially decreased
same,effect on FA-sul in basolateral compartment,"Caco-2 cells [1]; 1 mM 14 days, vs untreated",substantially decreased
same,effect on FA-sul in apical compartment,"Caco-2 cells [1]; 1 mM 14 days, vs untreated",substantially decreased
same,effect on SA transport,Caco-2 cells [3],did not affect
same,decrease of MCT1 mRNA,MCT1 (SLC16A1) mRNA,20–30%
same,decrease of MCT4 mRNA,"MCT4 (SLC16A3) mRNA; 1 mM 14 days, P<.001",20–30%
same,decrease of ABCG2 mRNA,ABCG2 mRNA,20–30%
same,decrease of ABCG2 protein levels,ABCG2 protein,~ 50%
same,decrease of UGT1A protein levels,UGT1A protein,~ 30%
"CCC(=O)[O-].[Na+] [propionate, Na-propionate]",effect on HT-3′-sul basolateral transport,"Caco-2 cells [2]; 1 mM 14 days, vs untreated",stimulated
same,effect on HT-7-sul basolateral transport,"Caco-2 cells [2]; 1 mM 14 days, vs untreated",stimulated
same,increase of HT-3′-glu 1 in basolateral side,Caco-2 cells [2]; [5],34%
same,increase of HT-7-glu in basal compartment,Caco-2 cells [2]; [5],42%
same,effect on efflux of HT-7-glu to both compartments,Caco-2 cells [2],increased
same,effect on FA-sul in basolateral compartment,"Caco-2 cells [1]; 1 mM 14 days, vs untreated",favored over efflux to the apical compartment
same,increase of FA-glu in apical compartment,"Caco-2 cells [1]; 1 mM 14 days, vs untreated",72%
same,effect on transepithelial transport of FA (apical to basolateral),Caco-2 cells [1]; 1 mM 14 days,strongly enhanced
same,higher concentration of DHFA in apical compartment,Caco-2 cells [1]; [6],4.1 fold
same,higher concentration of DHFA in basal compartment,Caco-2 cells [1]; [6],3.4 fold
same,increase of FA-glu in basal compartment,"Caco-2 cells [1]; 1 mM 14 days, vs untreated",83%
same,increase of SA in the basolateral compartment,Caco-2 cells [3],21%
same,effect on MCT1 gene expression,MCT1 (SLC16A1) mRNA,unchanged
same,increase of MCT4 mRNA,MCT4 (SLC16A3) mRNA,~ 29%
same,decrease of ABCG2 mRNA,ABCG2 mRNA,~ 18%
same,effect on MCT1 protein levels,MCT1 protein,without significant effects
same,effect on MCT4 protein levels,MCT4 protein,without significant effects
same,decrease of ABCG2 protein levels,ABCG2 protein,~ 40%
same,effect on UGT1A protein,UGT1A protein,did not affect
